Data on 9 compounds can be found in ChEMBL document CHEMBL2321657, “In vitro efficiency of 9-(N-cinnamoylbutyl)aminoacridines against blood- and liver-stage malaria parasites” (Bioorg Med Chem Lett, 2013).

The subject of one data set is Plasmodium falciparum. In words: Antiplasmodial activity against ring stage of CQ-resistant Plasmodium falciparum W2 after 48 hrs by flow cytometric analysis. Format: functional, organism-based. As to conditions: W2, 48 h.
Data set [1] relates to Plasmodium berghei. Briefly: Antiplasmodial activity against liver stage of Plasmodium berghei expressing GFP-Luc infected in HuH7 cells incubated at 1 hr prior to infection followed by compound replenisment at 24 hrs post-infection measured after 48 hrs by Alamar blue assay. The conditions noted are these: Huh-7, in the assay text read “luciferase bioluminescence assay” for “Alamar blue assay”. It is filed as functional, organism-based. The gist of the method:
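Huh7 human hepatoma cells infected with firefly luciferase-expressing P. berghei sporozoites in the presence of compound. Liver-stage infection load read as bioluminescence of cell lysates 48 h after infection. Primaquine included as the liver-stage reference.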
In general terms: Resazurin is reduced to fluorescent resorufin, in cell work by metabolically active cells.

A further data set relates to Huh-7. In words: Cytotoxicity against human HuH7 cells up to 5 uM after 48 hrs by cell confluence analysis. It is filed as cell-based. As to conditions: huh-7, 48 h.
The subject of data set [2] is Plasmodium berghei. In words: Ratio of primaquine IC50 to compound IC50 for liver stage of Plasmodium berghei. It is filed as functional.

As a reminder, the IC50 is the concentration needed to halve the response being measured. Lower therefore signals greater potency in that assay. Take `O=C(/C=C/c1ccccc1)NCCCCNc1c2ccccc2nc2ccccc12`: the IC50 in the data set on Plasmodium falciparum stood at 892 nM.

Turning to `Cc1ccc(/C=C/C(=O)NCCCCNc2c3ccccc3nc3ccccc23)cc1`, it took 225 nM to reach half-maximal inhibition in the data set with Plasmodium falciparum (IC50).

Compound `CC(C)c1ccc(/C=C/C(=O)NCCCCNc2c3ccccc3nc3ccccc23)cc1` returned an IC50 in the data set on Plasmodium falciparum of 126 nM.

As to `COc1ccc(/C=C/C(=O)NCCCCNc2c3ccccc3nc3ccccc23)cc1`, the IC50 worked out at 138 nM with Plasmodium falciparum and 3200 nM in the data set on Plasmodium berghei [1]. Moreover, the Activity result with Huh-7 is on record as “Non-toxic”. Further, the “Ratio IC50” value with Plasmodium berghei [2] is 3.

For the compound `O=C(/C=C/c1cccc(F)c1)NCCCCNc1c2ccccc2nc2ccccc12`, in the data set with Plasmodium falciparum, inhibition was half-maximal at 345 nM (IC50).

The compound `O=C(/C=C/c1ccc(F)cc1)NCCCCNc1c2ccccc2nc2ccccc12` returned a concentration for half-maximal inhibition (IC50) in the data set on Plasmodium falciparum of 145 nM. The Activity entry in the data set with Huh-7 is on record as “Non-toxic”.

Take `O=C(/C=C/c1cccc([N+](=O)[O-])c1)NCCCCNc1c2ccccc2nc2ccccc12`: the IC50 with Plasmodium falciparum came to 142 nM.

`CCN(CC)CCCC(C)Nc1ccnc2cc(Cl)ccc12` (stereo not drawn) [CHLOROQUINE] registered an IC50 in the data set on Plasmodium berghei [1] above 15000 nM.

`COc1cc(NC(C)CCCN)c2ncccc2c1` (stereo not drawn) [PRIMAQUINE]: the IC50 in the data set on Plasmodium berghei [1] stood at 8000 nM.
